Laboratory results as given in ChEMBL document CHEMBL5661979, “Pharmacological inhibition of BMK1 suppresses tumor growth through promyelocytic leukemia protein” (Cancer Cell, 2010).

What was measured:
[1] = target: Cyclin-dependent kinase 11B (Homo sapiens, UniProt P21127); experiment: Inhibition of PITSLRE in human HeLa cells lysate at 10 uM pre incubated for 15 mins followed by ATP acyl phosphate probe addition and measured after 10 mins by LC-MS/MS analysis relative to control; assay type: subcellular; details: time 25.0 min
[2] = target: T1, STE20-related kinase adapter protein beta (Homo sapiens) (UniProt Q9C0K7); experiment: Inhibition of ALS2CR2 in human HeLa cells lysate at 10 uM pre incubated for 15 mins followed by ADP acyl phosphate probe addition and measured after 10 mins by LC-MS/MS analysis relative to control; assay type: subcellular; details: time 25.0 min
T1 sequence (whole entry): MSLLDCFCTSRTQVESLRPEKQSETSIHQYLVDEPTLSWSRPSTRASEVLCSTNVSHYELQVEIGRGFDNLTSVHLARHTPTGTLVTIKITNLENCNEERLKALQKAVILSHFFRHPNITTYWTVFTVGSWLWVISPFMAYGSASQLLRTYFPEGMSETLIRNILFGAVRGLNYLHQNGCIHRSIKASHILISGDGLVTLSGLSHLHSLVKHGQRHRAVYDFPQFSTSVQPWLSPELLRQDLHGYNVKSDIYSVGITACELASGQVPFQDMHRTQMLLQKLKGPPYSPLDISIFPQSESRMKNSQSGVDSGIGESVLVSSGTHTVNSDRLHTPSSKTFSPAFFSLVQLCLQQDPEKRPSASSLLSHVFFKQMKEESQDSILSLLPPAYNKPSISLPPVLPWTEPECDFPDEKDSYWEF
How it was run: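 HeLa cell lysates (5 mg/mL total protein) were preincubated with inhibitor at 0, 0.8, 2, 10 or 50 μM for 15 min. ATP or ADP acylphosphate probe was then added (5 μM final) for 10 min, and reactions were stopped with urea. Up to four fragment ions per kinase probe-peptide were quantified by targeted MS. % inhibition was taken relative to untreated lysate. Run in duplicate.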

[3] = target: Cyclin-dependent kinase 8/19 (Homo sapiens, UniProt P49336+Q9BWU1); experiment: Inhibition of CDK8/CDK11 in human HeLa cells lysate at 50 uM pre incubated for 15 mins followed by ATP acyl phosphate probe addition and measured after 10 mins by LC-MS/MS analysis relative to control; assay type: subcellular; details: time 25.0 min
How it was run: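 KiNativ profiling in HeLa lysate (5 mg/mL total protein). Lysate incubated 15 min with inhibitor at 50, 10, 2, 0.8 or 0 μM. ATP or ADP acylphosphate probe then added (5 μM final) and reacted 10 min. Reaction stopped with urea and analysed by targeted MS, using up to four fragment ions per kinase peptide-probe conjugate. % inhibition taken against untreated lysate. Run in duplicate.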

[4] = target: Mitogen-activated protein kinase 14 (Homo sapiens, UniProt Q16539); experiment: Inhibition of P38alpha interaction site in human HeLa cells lysate at 10 uM pre incubated for 15 mins followed by ATP acyl phosphate probe addition and measured after 10 mins by LC-MS/MS analysis relative to control; assay type: subcellular; details: time 25.0 min
[5] = target: Serine/threonine-protein kinase DCLK1 (Homo sapiens) (UniProt O15075); experiment: Inhibition of DCAMKL1 (unknown origin) assessed as remaining activity at 10 uM by ATP-competition binding assay relative to control
[6] = target: Ribosomal protein S6 kinase alpha-1 (Homo sapiens, UniProt Q15418); experiment: Inhibition of RSK1 domain 2 in human HeLa cells lysate at 2 uM pre incubated for 15 mins followed by ATP acyl phosphate probe addition and measured after 10 mins by LC-MS/MS analysis relative to control; assay type: subcellular; details: time 25.0 min
[7] = target: Serine/threonine-protein kinase 3/4 (Homo sapiens, UniProt Q13043+Q13188); experiment: Inhibition of MST1/2 in human HeLa cells lysate pre incubated for 15 mins followed by ATP acyl phosphate probe addition and measured after 10 mins by LC-MS/MS analysis; assay type: subcellular
[8] = target: Phosphorylase b kinase gamma catalytic chain, liver/testis isoform (Homo sapiens, UniProt P15735); experiment: Inhibition of PHKg2 in human HeLa cells lysate pre incubated for 15 mins followed by ATP acyl phosphate probe addition and measured after 10 mins by LC-MS/MS analysis; assay type: subcellular
Ephrin type-A receptor 2 = Ephrin type-A receptor 2 (Homo sapiens, UniProt P29317); experiment: Inhibition of EphA2 in human HeLa cells lysate at 2 uM pre incubated for 15 mins followed by ATP acyl phosphate probe addition and measured after 10 mins by LC-MS/MS analysis relative to control; assay type: subcellular; details: time 25.0 min
[9] = target: Serine/threonine-protein kinase 24 (Homo sapiens, UniProt Q9Y6E0); experiment: Inhibition of MST3 in human HeLa cells lysate at 50 uM pre incubated for 15 mins followed by ATP acyl phosphate probe addition and measured after 10 mins by LC-MS/MS analysis relative to control; assay type: subcellular; details: time 25.0 min
[10] = AUCinfinity in Sprague-Dawley rat at 1 mg/kg, iv measured up to 8 hrs by LC-MS/MS analysis; assay type: ADME, organism-based; details: in vivo
How it was run: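 Sprague-Dawley rats given one intravenous dose or one oral dose of 2 mg/kg. Plasma drug concentrations were followed over time, with samples taken out to 8 hr after dosing. PK parameters (clearance, volume of distribution, half-life, oral bioavailability, Cmax) were calculated from these concentration–time data.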

[11] = target: Casein kinase I isoform alpha (Homo sapiens, UniProt P48729); experiment: Inhibition of CK1alpha in human HeLa cells lysate at 2 uM pre incubated for 15 mins followed by ATP acyl phosphate probe addition and measured after 10 mins by LC-MS/MS analysis relative to control; assay type: subcellular; details: time 25.0 min
RPS6KA1/RPS6KA2/RPS6KA3 = RPS6KA1/RPS6KA2/RPS6KA3 (Homo sapiens, UniProt P51812+Q15349+Q15418); experiment: Inhibition of RSK1/RSK2/RSK3 domain 1 in human HeLa cells lysate pre incubated for 15 mins followed by ADP acyl phosphate probe addition and measured after 10 mins by LC-MS/MS analysis; assay type: subcellular
[12] = target: Dual specificity mitogen-activated protein kinase kinase; MEK1/2 (Homo sapiens, UniProt P36507+Q02750); experiment: Inhibition of MAP2K1/MAP2K2 in human HeLa cells lysate pre incubated for 15 mins followed by ATP acyl phosphate probe addition and measured after 10 mins by LC-MS/MS analysis; assay type: subcellular
[13] = target: Serine/threonine-protein kinase N2 (Homo sapiens, UniProt Q16513); experiment: Inhibition of PKN2 in human HeLa cells lysate pre incubated for 15 mins followed by ATP acyl phosphate probe addition and measured after 10 mins by LC-MS/MS analysis; assay type: subcellular
Sequence of Serine/threonine-protein kinase N2 (Q16513 whole entry): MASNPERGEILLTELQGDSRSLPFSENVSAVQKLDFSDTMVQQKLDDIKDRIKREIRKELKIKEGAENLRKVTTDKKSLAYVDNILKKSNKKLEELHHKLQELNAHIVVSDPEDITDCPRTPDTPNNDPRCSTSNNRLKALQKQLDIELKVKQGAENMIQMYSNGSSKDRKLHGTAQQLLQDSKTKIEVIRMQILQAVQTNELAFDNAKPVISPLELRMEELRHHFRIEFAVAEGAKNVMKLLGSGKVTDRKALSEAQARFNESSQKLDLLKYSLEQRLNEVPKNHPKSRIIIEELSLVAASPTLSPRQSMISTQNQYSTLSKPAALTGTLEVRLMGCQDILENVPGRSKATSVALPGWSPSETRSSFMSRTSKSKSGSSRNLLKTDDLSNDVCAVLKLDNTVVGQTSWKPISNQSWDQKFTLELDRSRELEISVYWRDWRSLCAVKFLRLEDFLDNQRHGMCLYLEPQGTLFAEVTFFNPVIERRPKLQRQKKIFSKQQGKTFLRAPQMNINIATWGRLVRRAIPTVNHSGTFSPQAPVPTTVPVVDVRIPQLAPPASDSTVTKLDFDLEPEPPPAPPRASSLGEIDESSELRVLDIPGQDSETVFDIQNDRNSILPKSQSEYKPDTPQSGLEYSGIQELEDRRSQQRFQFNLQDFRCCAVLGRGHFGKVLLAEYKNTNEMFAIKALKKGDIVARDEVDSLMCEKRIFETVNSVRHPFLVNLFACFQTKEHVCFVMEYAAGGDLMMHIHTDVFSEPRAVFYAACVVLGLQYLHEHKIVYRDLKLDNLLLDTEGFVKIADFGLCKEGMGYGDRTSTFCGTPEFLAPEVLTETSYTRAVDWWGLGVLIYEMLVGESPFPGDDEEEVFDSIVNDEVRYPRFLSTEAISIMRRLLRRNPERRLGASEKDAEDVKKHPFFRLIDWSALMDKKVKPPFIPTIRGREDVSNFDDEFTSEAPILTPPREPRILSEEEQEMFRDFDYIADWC

Sequence of Phosphorylase b kinase gamma catalytic chain, liver/testis isoform (P15735 whole entry, canonical isoform): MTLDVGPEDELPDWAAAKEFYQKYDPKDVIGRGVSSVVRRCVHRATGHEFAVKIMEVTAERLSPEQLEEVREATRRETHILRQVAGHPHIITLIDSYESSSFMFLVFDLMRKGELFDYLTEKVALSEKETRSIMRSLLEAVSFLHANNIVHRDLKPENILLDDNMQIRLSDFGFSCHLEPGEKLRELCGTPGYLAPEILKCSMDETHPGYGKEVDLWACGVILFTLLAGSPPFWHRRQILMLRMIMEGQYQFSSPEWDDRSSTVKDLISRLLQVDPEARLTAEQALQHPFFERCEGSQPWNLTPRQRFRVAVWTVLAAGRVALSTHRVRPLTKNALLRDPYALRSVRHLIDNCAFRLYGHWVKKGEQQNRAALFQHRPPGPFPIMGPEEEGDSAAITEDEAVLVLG
Sequence of Serine/threonine-protein kinase 24 (Q9Y6E0 whole entry, looked up): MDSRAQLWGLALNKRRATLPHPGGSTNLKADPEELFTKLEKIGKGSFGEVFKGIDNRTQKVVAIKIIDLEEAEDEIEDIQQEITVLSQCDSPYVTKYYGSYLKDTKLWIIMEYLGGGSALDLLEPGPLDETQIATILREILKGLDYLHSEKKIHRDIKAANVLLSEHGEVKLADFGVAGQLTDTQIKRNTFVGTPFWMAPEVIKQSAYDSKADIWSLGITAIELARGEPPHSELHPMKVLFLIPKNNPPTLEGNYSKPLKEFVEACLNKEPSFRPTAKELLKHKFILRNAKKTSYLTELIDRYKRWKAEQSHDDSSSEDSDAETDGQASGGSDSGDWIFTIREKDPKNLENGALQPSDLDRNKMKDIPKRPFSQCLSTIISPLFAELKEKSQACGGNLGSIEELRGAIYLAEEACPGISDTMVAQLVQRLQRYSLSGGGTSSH
Sequence of Casein kinase I isoform alpha (P48729 2-337 limits assumed): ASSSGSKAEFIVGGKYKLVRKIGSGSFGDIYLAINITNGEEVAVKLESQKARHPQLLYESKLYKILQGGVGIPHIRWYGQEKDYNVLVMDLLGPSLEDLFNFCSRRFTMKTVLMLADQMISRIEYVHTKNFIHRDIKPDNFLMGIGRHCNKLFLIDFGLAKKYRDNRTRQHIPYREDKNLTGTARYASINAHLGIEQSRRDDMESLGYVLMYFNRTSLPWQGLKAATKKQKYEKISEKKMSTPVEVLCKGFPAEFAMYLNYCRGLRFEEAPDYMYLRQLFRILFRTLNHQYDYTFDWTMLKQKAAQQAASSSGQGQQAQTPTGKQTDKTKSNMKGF
Sequence of Cyclin-dependent kinase 11B (P21127 whole entry): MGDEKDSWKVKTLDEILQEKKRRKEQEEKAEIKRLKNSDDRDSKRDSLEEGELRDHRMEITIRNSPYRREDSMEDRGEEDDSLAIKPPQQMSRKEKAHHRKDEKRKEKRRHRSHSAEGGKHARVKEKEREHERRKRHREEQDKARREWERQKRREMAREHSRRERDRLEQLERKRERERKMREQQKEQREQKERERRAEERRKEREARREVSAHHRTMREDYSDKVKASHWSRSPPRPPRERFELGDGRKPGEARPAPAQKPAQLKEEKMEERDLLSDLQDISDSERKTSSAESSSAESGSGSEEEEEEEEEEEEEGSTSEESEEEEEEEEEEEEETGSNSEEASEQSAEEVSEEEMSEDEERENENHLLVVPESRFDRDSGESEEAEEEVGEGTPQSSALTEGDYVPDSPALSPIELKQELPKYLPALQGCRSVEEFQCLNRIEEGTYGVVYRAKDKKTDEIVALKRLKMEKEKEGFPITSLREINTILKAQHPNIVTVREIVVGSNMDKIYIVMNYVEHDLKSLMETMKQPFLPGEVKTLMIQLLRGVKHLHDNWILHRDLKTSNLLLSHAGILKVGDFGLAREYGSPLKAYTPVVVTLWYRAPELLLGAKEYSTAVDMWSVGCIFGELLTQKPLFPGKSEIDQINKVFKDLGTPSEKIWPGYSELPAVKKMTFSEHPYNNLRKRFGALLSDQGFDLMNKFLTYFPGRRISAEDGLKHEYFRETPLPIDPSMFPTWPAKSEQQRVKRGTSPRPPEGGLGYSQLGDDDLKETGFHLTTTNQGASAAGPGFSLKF
Sequence of Ribosomal protein S6 kinase alpha-1 (Q15418 whole entry, the tested form may be a part): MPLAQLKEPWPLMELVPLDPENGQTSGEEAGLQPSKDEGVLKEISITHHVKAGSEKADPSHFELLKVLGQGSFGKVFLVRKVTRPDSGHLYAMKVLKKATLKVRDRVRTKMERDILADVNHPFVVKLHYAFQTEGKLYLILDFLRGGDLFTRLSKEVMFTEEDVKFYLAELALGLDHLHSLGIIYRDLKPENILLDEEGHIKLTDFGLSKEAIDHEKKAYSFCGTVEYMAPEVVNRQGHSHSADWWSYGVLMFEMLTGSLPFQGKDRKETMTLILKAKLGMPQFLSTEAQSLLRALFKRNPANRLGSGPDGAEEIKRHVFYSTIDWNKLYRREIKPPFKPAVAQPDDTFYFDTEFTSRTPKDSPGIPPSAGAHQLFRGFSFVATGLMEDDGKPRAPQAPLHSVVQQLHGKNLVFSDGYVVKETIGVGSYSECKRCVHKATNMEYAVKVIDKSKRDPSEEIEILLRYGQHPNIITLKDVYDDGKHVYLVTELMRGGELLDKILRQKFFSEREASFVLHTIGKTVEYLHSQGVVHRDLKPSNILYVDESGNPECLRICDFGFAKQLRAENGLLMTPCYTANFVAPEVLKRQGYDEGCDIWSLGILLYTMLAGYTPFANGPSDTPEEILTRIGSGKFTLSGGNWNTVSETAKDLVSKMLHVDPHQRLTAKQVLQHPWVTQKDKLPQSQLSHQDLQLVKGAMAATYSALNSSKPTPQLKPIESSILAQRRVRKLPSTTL
Sequence of Mitogen-activated protein kinase 14 (Q16539 whole entry): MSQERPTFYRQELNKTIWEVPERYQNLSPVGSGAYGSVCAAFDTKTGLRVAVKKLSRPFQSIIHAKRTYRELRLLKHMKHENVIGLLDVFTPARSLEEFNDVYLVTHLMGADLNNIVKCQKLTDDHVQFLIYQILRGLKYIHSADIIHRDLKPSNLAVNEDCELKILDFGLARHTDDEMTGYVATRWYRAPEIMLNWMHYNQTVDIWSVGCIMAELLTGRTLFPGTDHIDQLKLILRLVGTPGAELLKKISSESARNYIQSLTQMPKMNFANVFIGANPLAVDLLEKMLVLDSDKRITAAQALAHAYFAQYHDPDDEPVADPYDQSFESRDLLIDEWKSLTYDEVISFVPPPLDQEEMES
Sequence of Ephrin type-A receptor 2 (P29317 whole entry): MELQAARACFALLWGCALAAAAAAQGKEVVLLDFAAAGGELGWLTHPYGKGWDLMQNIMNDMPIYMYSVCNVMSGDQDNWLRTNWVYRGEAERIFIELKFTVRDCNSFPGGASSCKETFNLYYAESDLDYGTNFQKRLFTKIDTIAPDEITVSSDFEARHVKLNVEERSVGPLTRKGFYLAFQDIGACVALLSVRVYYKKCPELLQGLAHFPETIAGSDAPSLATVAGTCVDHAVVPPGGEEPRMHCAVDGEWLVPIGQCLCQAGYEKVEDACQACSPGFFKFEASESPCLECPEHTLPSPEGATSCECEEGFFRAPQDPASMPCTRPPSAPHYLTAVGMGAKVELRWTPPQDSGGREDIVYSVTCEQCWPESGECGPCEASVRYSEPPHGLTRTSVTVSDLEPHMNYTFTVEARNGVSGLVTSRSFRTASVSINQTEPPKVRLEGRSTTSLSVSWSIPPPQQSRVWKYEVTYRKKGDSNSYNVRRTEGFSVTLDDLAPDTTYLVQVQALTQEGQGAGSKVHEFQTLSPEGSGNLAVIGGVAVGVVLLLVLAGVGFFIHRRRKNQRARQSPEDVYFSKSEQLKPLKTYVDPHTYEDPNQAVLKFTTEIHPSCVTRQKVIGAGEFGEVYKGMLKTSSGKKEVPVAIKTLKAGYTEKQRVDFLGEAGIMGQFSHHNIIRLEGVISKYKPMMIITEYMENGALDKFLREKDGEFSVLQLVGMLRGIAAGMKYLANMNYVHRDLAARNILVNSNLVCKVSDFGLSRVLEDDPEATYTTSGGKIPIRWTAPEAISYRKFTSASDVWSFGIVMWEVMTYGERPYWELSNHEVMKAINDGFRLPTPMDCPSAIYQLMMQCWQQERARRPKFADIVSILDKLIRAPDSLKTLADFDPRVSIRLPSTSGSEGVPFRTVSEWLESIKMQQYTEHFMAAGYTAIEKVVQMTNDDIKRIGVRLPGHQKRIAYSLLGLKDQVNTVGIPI

SMILES: CCOc1cc(N2CCC(O)CC2)ccc1Nc1ncc2c(n1)N(C)c1ccccc1C(=O)N2C
- inhibition [1]: 0.3%
- inhibition [2]: -9.5%
- inhibition [3]: 7.7%
- inhibition [4]: 17.4%
- Activity [5]: 0.9%
- inhibition [6]: 13.6%
- IC50 [7]: > 50 µM
- IC50 [8]: > 50 µM
- inhibition (Ephrin type-A receptor 2): -7.6%
- inhibition [9]: -4.6%
- AUC(0-inf) [10]: 1.39 µM·h
- inhibition [11]: 2.6%
- IC50 (RPS6KA1/RPS6KA2/RPS6KA3): > 50 µM
- IC50 [12]: > 50 µM
- IC50 [13]: > 50 µM
